Measured values reported in ChEMBL document CHEMBL1135468 (J Med Chem, 2002).
*1 amine or outer side, *2 acyl side, *3 side chain or, on linkers, in order; H or OH if unused. Where a SMILES comes first, the peptide text is derived from it. Bridges are numbered along the chain shown (N, C = ends). [ ]: non-standard residue; d: D form. The star is where a group is joined. 6FAM = O=C1OC2(c3ccc(O)cc3Oc3cc(O)ccc32)c2cc(C(=O)*)ccc21; X4 = O=C(CC1(S[*:2])CCCCC1)[*:1]; X1 = O=C([C@@H](O)CS[*:2])[*:1]; Orn = NCCC[C@H](N)C(=O)O; Mpa = O=C(O)CCS

What was measured:
Vasopressin V1a receptor = Vasopressin V1a receptor (Homo sapiens, UniProt P37288); experiment: Binding affinity for human Vasopressin V1a receptor
Chain of Vasopressin V1a receptor (P37288 whole entry): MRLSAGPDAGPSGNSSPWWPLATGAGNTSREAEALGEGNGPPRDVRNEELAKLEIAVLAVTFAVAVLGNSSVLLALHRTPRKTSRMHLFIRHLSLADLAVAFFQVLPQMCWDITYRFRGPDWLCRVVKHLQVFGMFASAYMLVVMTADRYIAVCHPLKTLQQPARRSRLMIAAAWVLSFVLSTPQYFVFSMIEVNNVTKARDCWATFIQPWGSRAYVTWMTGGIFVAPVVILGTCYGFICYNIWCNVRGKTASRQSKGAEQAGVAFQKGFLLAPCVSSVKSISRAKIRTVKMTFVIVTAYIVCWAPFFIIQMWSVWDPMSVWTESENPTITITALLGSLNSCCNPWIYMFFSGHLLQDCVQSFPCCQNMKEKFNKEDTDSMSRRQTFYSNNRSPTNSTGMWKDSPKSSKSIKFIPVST

Vasopressin V2 receptor = Vasopressin V2 receptor (Homo sapiens, UniProt P30518); experiment: Binding affinity towards human Vasopressin V2 receptor
Chain of Vasopressin V2 receptor (P30518 whole entry): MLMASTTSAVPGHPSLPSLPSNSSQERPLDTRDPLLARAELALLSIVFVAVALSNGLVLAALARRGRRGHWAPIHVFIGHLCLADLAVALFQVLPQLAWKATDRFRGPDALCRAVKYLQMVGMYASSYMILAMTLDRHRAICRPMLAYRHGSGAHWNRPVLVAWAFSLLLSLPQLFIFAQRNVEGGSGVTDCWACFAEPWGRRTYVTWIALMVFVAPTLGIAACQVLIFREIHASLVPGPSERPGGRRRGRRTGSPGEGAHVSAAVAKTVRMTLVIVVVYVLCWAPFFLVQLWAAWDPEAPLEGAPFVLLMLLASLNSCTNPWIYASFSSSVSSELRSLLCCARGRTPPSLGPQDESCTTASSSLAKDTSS
How it was run: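 Human V2 receptor stably expressed in CHO cells, butyrate-treated (5 mM, overnight); membranes at 5-10 µg protein/assay competed against 1-3 nM [3H]AVP. Fluorescent ligand ranged 1 pM-1 µM; nonspecific binding defined with 1 µM unlabeled ligand. Incubation 1 h at 30 °C. Ki from nonlinear least-squares fit of two independent experiments, each run in triplicate.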

Vasopressin V1b receptor = target: T1, Vasopressin V1b receptor (Homo sapiens, UniProt P47901); experiment: Binding affinity towards human Vasopressin V1b receptor
T1 sequence (P47901 whole entry): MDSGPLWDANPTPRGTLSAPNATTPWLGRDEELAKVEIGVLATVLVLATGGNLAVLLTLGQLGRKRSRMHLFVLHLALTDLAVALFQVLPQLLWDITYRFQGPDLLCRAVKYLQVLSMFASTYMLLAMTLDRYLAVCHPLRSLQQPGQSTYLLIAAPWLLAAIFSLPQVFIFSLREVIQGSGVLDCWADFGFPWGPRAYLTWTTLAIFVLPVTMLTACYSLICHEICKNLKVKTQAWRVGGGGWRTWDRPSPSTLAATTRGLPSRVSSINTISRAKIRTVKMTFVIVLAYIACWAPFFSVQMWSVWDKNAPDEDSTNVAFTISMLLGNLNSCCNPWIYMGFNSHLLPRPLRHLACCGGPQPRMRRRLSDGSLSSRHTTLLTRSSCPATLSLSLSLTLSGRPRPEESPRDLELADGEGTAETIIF
How it was run: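 Competition binding on membranes from CHO cells stably expressing one human receptor, butyrate-treated (5 mM, overnight). Radioligands: OT, 200-250 pM [125I]OTA or 120-180 pM [125I]HO-LVA; V1a, 40-60 pM [125I]HO-LVA; V1b, 1-3 nM [3H]AVP. Competitor 1 pM-1 µM; nonspecific with 1 µM unlabeled ligand; 1 h, 30 °C. Ki by nonlinear least-squares, ≥3 experiments in triplicate.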

Oxytocin receptor = target: T2, Oxytocin receptor (Homo sapiens, UniProt P30559); experiment: Binding affinity for human oxytocin receptor
T2 sequence (P30559 whole entry): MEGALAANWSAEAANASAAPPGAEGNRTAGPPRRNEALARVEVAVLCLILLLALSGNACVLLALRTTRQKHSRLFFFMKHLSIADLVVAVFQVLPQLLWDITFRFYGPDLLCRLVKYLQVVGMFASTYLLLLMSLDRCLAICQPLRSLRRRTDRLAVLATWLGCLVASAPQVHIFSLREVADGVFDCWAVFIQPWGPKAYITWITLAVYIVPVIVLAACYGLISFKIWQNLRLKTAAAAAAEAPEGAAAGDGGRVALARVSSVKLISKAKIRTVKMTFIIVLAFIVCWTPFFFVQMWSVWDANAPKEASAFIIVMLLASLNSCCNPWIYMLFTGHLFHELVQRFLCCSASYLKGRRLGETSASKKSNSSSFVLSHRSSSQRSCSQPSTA

| SMILES | Ki (Vasopressin V1a receptor) | Ki (Vasopressin V2 receptor) | Ki (Vasopressin V1b receptor) | Ki (Oxytocin receptor) |
| --- | --- | --- | --- | --- |
| CC[C@H](C)[C@@H]1NC(=O)[C@@H](Cc2ccc(O)cc2)NC(=O)CC2(CCCCC2)SSC[C@@H](C(=O)N2CCC[C@H]2C(=O)N[C@@H](CCCNC(=O)c2ccc3c(c2)C2(OC3=O)c3ccc(O)cc3Oc3cc(O)ccc32)C(=O)O)NC(=O)[C@H](CC(N)=O)NC(=O)[C@H]([C@@H](C)O)NC1=O | 656 nM | > 10000 nM | > 1000 nM | 126 nM |
| CC[C@H](C)[C@@H]1NC(=O)[C@H](Cc2ccc(OC)cc2)NC(=O)CC2(CCCCC2)SSC[C@@H](C(=O)N2CCC[C@H]2C(=O)N[C@@H](CCCN)C(=O)N[C@@H](Cc2ccc(O)cc2)C(N)=O)NC(=O)[C@H](CC(N)=O)NC(=O)[C@H]([C@@H](C)O)NC1=O (Y(Me)ITNCP[Orn]Y-NH2; linker N-5 via X4) | 3.9 nM | 930 nM | > 10000 nM | 0.21 nM |
| CC[C@H](C)[C@@H]1NC(=O)[C@H](Cc2ccc(O)cc2)NC(=O)[C@@H](O)CSSC[C@@H](C(=O)N2CCC[C@H]2C(=O)N[C@@H](CCCCNC(=O)c2ccc3c(c2)C2(OC3=O)c3ccc(O)cc3Oc3cc(O)ccc32)C(=O)NCC(N)=O)NC(=O)[C@H](CC(N)=O)NC(=O)[C@H](CCC(N)=O)NC1=O (YIQNCPK(6FAM)G-NH2; linker N-5 via X1) | 13.7 nM |  | 66 nM | 0.34 nM |
| CC[C@H](C)[C@@H]1NC(=O)[C@H](Cc2ccc(O)cc2)NC(=O)[C@@H](O)CSSC[C@@H](C(=O)N2CCC[C@H]2C(=O)N[C@@H](CCCNC(=O)c2ccc3c(c2)C2(OC3=O)c3ccc(O)cc3Oc3cc(O)ccc32)C(=O)NCC(N)=O)NC(=O)[C@H](CC(N)=O)NC(=O)[C@H](CCC(N)=O)NC1=O (YIQNCP[Orn](6FAM)G-NH2; linker N-5 via X1) | 12.2 nM |  | 126 nM | 0.18 nM |
| CC[C@H](C)[C@@H]1NC(=O)[C@H](Cc2ccc(O)cc2)NC(=O)CCSSC[C@@H](C(=O)N2CCC[C@H]2C(=O)N[C@@H](CCCCNC(=O)c2ccc3c(c2)C2(OC3=O)c3ccc(O)cc3Oc3cc(O)ccc32)C(=O)NCC(N)=O)NC(=O)[C@H](CC(N)=O)NC(=O)[C@H](CCC(N)=O)NC1=O ([Mpa]YIQNCPK(6FAM)G-NH2; disulfide 1-6) | 57 nM | > 10000 nM | 124 nM | 0.29 nM |
| CC[C@H](C)[C@@H]1NC(=O)[C@H](Cc2ccc(O)cc2)NC(=O)CCSSC[C@@H](C(=O)N2CCC[C@H]2C(=O)N[C@@H](CCCNC(=O)c2ccc3c(c2)C2(OC3=O)c3ccc(O)cc3Oc3cc(O)ccc32)C(=O)NCC(N)=O)NC(=O)[C@H](CC(N)=O)NC(=O)[C@H](CCC(N)=O)NC1=O ([Mpa]YIQNCP[Orn](6FAM)G-NH2; disulfide 1-6) | 107 nM | > 10000 nM | 393 nM | 0.25 nM |
